Data: ChEMBL document CHEMBL4376814, “Novel cyclin-dependent kinase 9 (CDK9) inhibitor with suppression of cancer stemness activity against non-small-cell lung cancer” (Eur J Med Chem, 2019)

Key:
[1] = molecular target: Serine/threonine-protein kinase 38-like (Homo sapiens) (UniProt Q9Y2H1); assay: Inhibition of recombinant human NDR2 (83 to end residues) at 1 uM using RSRSRSRSRSRSRSR as substrate measured after 120 mins in presence of [gamma33P]ATP by scintillation counting method relative to control
[2] = molecular target: Cyclin-dependent kinase-like 2 (Homo sapiens) (UniProt Q92772); assay: Inhibition of human CDKL2 at 1 uM at 1 uM by radiometric method relative to control
Method in brief: (§1)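 Percent inhibition of kinase activity at a single compound concentration, measured by the outsourced Eurofins KinaseProfiler panel. Values are the mean of two independent experiments.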

[3] = molecular target: Serine/threonine-protein kinase Sgk3 (Homo sapiens) (UniProt Q96BR1); assay: Inhibition of human SGK3 (119 to end residues) at 1 uM using GRPRTSSFAEGKK as substrate measured after 40 mins in presence of [gamma33P]ATP by scintillation counting method relative to control; method in brief: as §1
[4] = molecular target: Serine/threonine-protein kinase 10 (Homo sapiens) (UniProt O94804); assay: Inhibition of recombinant human LOK (1 to 348 residues) at 1 uM using RLGRDKYKTLRQIRQ as substrate measured after 40 mins in presence of [gamma33P]ATP by scintillation counting method relative to control
[5] = molecular target: Calcium/calmodulin-dependent protein kinase kinase 1 (Homo sapiens) (UniProt Q8N5S9); assay: Inhibition of recombinant full-length human CaMKK1 at 1 uM using calmodulin as substrate measured after 40 mins in presence of [gamma33P]ATP by scintillation counting method relative to control
[6] = Intrinsic clearance in human liver microsomes at 2 uM in presence of NADPH measured up to 1 hr by HPLC analysis; assay type: ADME, Microsome
[7] = test system: Eukaryotic elongation factor 2 kinase (Homo sapiens), O00418 [H23R]; assay: Inhibition of recombinant human EEF2K H23R mutant (2 to end residues) at 1 uM using RKKFGESEKTKTKEFL as substrate measured after 40 mins in presence of [gamma33P]ATP by scintillation counting method relative to control
[8] = molecular target: Ephrin type-A receptor 2 (Homo sapiens) (UniProt P29317); assay: Inhibition of recombinant human EphA2 (596 to 900 residues) at 1 uM using poly(Glu, Tyr) 4:1 as substrate measured after 40 mins in presence of [gamma33P]ATP by scintillation counting method relative to control
[9] = molecular target: CDK9/cyclin T1 (Homo sapiens) (UniProt O60563+P50750); assay: Inhibition of recombinant full-length human CDK9/cyclinT1 at 500 nM using KTFCGTPEYLAPEVRREPRILSEEEQEMFRDFDYIADWC peptide as substrate measured after 40 mins in presence of [gamma33P]ATP by scintillation counting method relative to control; assay type: protein-complex assay; method in brief: as §1
[10] = Half life in Sprague-Dawley rat liver microsomes at 2 uM in presence of NADPH measured up to 1 hr by HPLC analysis; assay type: ADME, Microsome
Method in brief: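 Compound at 2 μM incubated at 37 °C with liver microsomes (1 mg/mL), 3 mM MgCl2 and 0.1 M phosphate buffer pH 7.4; 5 min preincubation, then started with 3 mM NADPH. Aliquots (n = 3) at 0, 10, 20, 30, 45, 60 min quenched with ice-cold acetonitrile, centrifuged, supernatant by HPLC. t1/2 from linear-regression kinetic constant k.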

[11] = molecular target: cGMP-dependent protein kinase 1 (Homo sapiens) (UniProt Q13976); assay: Inhibition of recombinant full-length human PKG1beta at 1 uM using RRRLSFAEPG as substrate measured after 40 mins in presence of [gamma33P]ATP by scintillation counting method relative to control
NCI-H1299 [12] = assay: Induction of cell cycle arrest in human H1299 cells assessed as increase in accumulation of cells at G2/M phase at 1 uM after 24 hrs by propidium iodide/RNase staining based flow cytometric analysis (reference value: 19%); assay type: functional
Method in brief: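 A549 and H1299 plated at 5×10^5 cells/mL in 6-well plates, treated after adherence for 24 h. Washed with PBS, fixed overnight in ice-cold 75% ethanol, stained with propidium iodide plus RNase A for 30 min at 37 °C, analysed by flow cytometry for phase distribution. Means ± SD, three independent experiments.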

[13] = molecular target: Myosin light chain kinase, smooth muscle (Homo sapiens) (UniProt Q15746); assay: Inhibition of recombinant human MLCK (1425 to 1771 residues) at 1 uM using calmodulin as substrate measured after 40 mins in presence of [gamma33P]ATP by scintillation counting method relative to control
[14] = molecular target: FKBP12A/mTOR (Homo sapiens) (UniProt P62942+P42345); assay: Inhibition of recombinant full-length human mTOR/FKBP12 at 1 uM measured after 40 mins in presence of [gamma33P]ATP by scintillation counting method relative to control; assay type: protein-complex assay
[15] = test system: Hepatocyte growth factor receptor (Homo sapiens), P08581 [D1228N]; assay: Inhibition of recombinant human MET A1209G/V1290L/D1246N mutant (974 to end residues) at 1 uM using KKKGQEEEYVFIE as substrate measured after 40 mins in presence of [gamma33P]ATP by scintillation counting method relative to control
[16] = test system: Angiopoietin-1 receptor (Homo sapiens), Q02763 [Q939H,Q940H,R849W]; assay: Inhibition of human Tie2 Q939H/Q940H/R849W mutant (771 to end residues) at 1 uM using EFPIYDFLPAKKK as substrate measured after 40 mins in presence of [gamma33P]ATP by scintillation counting method relative to control
Method in brief: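 Single-point inhibition at 1 µM was measured in the Eurofins KinaseProfiler panel. Values are the mean of two independent experiments.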

NCI-H1299 [17] = assay: Induction of apoptosis in human H1299 cells assessed as viable cells at 0.5 uM after 48 hrs by AnnexinV-FITC/PI staining-based flow cytometric analysis (reference value: 97.1%); assay type: functional; details: NCI-H1299, 48 h, read-out: Activity
[18] = molecular target: Inhibitor of nuclear factor kappa-B kinase subunit beta (Homo sapiens) (UniProt O14920); assay: Inhibition of recombinant full-length human IKKbeta at 1 uM using peptide substrate measured after 40 mins in presence of [gamma33P]ATP by scintillation counting method relative to control
[19] = molecular target: Fibroblast growth factor receptor 1 (Homo sapiens) (UniProt P11362); assay: Inhibition of recombinant human FGFR1 (456 to 765 residues) at 1 uM using KKKSPGEYVNIEFG as substrate measured after 40 mins in presence of [gamma33P]ATP by scintillation counting method relative to control
[20] = molecular target: 5'-AMP-activated protein kinase catalytic subunit alpha-2 (Homo sapiens) (UniProt P54646); assay: Inhibition of full length recombinant human AMPK alpha2 at 1 uM using AMARAASAAALARRR as substrate measured after 40 mins in presence of [gamma33P]ATP by scintillation counting method relative to control
Chain of 5'-AMP-activated protein kinase catalytic subunit alpha-2 (Homo sapiens) (P54646 whole entry, looked up): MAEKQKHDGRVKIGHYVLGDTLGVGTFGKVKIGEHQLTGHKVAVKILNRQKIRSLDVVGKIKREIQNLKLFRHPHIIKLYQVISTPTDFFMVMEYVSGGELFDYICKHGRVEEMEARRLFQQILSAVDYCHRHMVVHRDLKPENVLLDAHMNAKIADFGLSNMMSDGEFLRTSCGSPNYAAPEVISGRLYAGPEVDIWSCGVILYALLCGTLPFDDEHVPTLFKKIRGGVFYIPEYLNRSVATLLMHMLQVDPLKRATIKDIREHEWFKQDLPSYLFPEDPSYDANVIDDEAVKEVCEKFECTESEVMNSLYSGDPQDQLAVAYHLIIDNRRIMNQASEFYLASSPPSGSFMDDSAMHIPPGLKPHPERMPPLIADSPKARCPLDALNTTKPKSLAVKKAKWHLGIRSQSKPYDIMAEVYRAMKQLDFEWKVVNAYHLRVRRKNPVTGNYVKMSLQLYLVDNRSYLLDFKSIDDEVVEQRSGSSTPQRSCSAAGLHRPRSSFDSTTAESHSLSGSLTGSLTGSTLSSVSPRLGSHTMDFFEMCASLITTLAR

Chain of Angiopoietin-1 receptor (Homo sapiens), Q02763 [Q939H,Q940H,R849W] (Q02763 whole entry R849W/Q939H/Q940H): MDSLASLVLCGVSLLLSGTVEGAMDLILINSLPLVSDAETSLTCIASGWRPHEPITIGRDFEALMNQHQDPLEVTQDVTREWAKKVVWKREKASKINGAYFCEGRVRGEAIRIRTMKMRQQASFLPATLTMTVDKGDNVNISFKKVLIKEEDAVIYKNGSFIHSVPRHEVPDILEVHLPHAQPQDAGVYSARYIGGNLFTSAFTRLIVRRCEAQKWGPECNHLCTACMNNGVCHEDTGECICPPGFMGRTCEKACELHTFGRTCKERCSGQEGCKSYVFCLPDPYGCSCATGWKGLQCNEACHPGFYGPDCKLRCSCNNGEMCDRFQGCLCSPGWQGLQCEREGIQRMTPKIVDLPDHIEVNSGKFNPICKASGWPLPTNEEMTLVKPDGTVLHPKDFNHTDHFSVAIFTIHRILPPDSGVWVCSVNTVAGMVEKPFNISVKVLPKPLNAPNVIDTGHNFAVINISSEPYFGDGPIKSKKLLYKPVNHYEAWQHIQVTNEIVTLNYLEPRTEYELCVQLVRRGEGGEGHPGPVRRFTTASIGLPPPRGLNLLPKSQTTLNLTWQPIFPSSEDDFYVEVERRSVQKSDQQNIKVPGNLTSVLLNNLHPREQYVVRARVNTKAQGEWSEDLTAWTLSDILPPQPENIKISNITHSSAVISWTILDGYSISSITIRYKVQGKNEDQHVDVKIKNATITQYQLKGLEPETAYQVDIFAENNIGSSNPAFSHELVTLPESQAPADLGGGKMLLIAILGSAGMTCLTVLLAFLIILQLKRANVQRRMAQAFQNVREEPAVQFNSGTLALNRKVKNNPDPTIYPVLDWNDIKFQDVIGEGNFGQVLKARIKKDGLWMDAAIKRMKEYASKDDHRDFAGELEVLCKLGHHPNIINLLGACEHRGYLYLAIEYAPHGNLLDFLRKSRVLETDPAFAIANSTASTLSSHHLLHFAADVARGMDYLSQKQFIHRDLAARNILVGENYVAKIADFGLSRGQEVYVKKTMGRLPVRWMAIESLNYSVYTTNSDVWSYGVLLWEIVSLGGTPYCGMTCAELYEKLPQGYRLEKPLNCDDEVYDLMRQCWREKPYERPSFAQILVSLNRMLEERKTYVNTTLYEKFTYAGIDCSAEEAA
Chain of Fibroblast growth factor receptor 1 (Homo sapiens) (P11362 22-822 limits assumed): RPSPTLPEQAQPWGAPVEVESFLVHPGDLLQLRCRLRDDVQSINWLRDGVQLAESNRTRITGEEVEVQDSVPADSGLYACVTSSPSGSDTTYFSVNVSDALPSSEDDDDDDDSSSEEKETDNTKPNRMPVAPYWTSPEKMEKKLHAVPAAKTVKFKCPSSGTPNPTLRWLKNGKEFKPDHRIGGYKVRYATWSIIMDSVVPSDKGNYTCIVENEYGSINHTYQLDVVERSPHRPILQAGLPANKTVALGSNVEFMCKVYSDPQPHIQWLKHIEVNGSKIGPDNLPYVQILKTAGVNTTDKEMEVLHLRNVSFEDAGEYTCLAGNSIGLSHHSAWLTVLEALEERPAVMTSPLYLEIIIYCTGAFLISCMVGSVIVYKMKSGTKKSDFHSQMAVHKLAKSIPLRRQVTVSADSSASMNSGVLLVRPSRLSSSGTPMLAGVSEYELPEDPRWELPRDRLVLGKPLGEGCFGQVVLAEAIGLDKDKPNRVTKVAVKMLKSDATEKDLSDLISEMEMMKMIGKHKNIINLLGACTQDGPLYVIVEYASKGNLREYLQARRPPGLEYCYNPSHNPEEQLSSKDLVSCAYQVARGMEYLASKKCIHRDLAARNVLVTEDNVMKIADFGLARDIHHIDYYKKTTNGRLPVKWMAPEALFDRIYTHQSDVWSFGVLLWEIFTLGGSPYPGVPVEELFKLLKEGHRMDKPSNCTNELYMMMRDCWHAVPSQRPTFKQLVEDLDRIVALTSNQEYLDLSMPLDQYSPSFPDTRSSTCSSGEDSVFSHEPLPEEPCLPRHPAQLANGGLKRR
Chain of Hepatocyte growth factor receptor (Homo sapiens), P08581 [D1228N] (P08581 whole entry D1228N): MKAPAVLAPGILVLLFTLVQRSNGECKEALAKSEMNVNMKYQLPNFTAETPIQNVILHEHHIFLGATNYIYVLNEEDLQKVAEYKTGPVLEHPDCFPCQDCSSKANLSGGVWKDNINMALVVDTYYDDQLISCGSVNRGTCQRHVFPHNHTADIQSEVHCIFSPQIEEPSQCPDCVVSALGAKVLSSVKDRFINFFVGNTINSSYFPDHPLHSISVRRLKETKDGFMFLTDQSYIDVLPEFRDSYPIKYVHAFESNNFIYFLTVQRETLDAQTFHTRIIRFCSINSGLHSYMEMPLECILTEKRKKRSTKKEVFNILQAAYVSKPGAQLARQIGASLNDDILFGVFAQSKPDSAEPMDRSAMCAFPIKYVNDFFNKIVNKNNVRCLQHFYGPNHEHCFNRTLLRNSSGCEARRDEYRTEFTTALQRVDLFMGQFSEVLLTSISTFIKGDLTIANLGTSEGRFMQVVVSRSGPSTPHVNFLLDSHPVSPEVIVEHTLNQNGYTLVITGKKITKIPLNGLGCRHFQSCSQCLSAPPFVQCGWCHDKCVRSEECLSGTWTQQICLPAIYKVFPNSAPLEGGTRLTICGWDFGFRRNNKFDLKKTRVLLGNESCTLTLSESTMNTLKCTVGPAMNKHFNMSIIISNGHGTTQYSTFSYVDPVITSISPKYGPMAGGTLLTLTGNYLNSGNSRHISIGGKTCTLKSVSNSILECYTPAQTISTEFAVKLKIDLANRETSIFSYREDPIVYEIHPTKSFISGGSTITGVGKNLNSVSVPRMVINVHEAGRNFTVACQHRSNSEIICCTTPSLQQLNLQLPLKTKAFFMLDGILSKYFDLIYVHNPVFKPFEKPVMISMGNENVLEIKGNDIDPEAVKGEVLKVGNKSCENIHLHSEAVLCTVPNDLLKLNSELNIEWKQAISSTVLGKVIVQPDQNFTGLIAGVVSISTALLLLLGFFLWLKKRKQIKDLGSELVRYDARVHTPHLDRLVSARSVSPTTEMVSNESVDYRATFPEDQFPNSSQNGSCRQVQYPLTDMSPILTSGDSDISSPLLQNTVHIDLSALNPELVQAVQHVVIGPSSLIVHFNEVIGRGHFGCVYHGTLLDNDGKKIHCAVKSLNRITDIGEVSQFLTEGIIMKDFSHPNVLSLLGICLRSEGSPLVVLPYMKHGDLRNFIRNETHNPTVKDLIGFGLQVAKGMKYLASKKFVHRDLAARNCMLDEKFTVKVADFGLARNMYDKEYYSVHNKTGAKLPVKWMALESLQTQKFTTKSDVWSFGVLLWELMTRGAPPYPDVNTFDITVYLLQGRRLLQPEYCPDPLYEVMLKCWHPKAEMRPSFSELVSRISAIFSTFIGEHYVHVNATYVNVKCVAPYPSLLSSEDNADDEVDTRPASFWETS
Chain of Ephrin type-A receptor 2 (Homo sapiens) (P29317 whole entry, the tested form may be a part): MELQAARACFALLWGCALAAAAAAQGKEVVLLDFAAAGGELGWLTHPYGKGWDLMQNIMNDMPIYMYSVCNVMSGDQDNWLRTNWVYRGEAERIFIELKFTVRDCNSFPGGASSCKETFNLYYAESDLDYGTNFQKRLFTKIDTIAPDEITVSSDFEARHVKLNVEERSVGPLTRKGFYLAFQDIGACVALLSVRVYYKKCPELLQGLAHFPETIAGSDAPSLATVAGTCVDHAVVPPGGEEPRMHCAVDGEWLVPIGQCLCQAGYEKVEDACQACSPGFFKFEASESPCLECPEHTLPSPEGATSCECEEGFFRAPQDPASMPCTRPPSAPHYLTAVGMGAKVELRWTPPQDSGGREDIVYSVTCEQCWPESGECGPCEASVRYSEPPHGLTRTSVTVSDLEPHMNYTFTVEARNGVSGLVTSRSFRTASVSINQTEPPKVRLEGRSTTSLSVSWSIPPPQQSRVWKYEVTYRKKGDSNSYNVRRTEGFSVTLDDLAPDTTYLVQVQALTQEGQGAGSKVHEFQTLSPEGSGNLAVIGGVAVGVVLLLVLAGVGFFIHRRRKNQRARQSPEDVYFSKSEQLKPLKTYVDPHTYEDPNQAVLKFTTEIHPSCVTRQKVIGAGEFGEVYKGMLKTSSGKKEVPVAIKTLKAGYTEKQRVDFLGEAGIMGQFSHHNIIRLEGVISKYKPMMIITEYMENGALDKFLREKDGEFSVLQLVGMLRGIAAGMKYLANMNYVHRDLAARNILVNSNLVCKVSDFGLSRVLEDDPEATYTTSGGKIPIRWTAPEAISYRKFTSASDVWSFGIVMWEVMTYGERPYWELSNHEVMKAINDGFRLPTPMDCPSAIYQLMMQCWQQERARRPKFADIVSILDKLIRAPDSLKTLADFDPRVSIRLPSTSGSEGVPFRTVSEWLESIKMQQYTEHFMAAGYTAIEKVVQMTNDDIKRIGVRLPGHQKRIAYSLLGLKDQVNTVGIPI
Chain of FKBP12A/mTOR (Homo sapiens) (P62942 2-108 limits assumed, other chains not shown): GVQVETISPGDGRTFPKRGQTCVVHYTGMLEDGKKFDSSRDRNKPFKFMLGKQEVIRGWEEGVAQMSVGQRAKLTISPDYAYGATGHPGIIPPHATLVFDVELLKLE

SMILES: CN(C)C(=O)c1cc2cnc(Nc3ccc(NC(=O)CCCCCCCN=C=S)cc3)nc2n1C1CCCC1
- inhibition [1]: 20%
- inhibition [2]: 57%
- inhibition [3]: 4%
- inhibition [4]: 71%
- inhibition [5]: 88%
- CLH [6]: 70 µL/min/mg
- inhibition [7]: -10%
- inhibition [8]: 15%
- inhibition [9]: 98%
- half-life at 2 µM [10]: 40.8 min
- inhibition [11]: 0%
- Activity (NCI-H1299 [12]): 34.4%
- inhibition [13]: 5%
- inhibition [14]: -6%
- inhibition [15]: 65%
- inhibition [16]: 12%
- viability at 0.5 µM (NCI-H1299 [17]): 94.5%
- inhibition [18]: -1%
- inhibition [19]: 72%
- inhibition [20]: 20%
